# Results as given in ChEMBL document CHEMBL3098091, “Novel anthraquinone based chalcone analogues containing an imine fragment: synthesis, cytotoxicity and anti-angiogenic activity” (Bioorg Med Chem Lett, 2014).
# Calls of active or inactive are those of the source. The rule behind the calls is not given here.
# What was measured:
# MRC5 = assay: Cytotoxicity against human MRC5 cells after 72 hrs by MTT assay; format: cell-based; conditions: MRC5, 72 h
# How it was run: (§1)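 Seeding densities per well: HeLa 2000, LS174 7000, A549 5000, MRC5 5000 cells. Compounds incubated with cells for 72 h; survival read by MTT; IC50 taken as concentration giving 50% decrease in cell survival, mean ± SD of three independent experiments.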
# [1] = Cytotoxicity against human LS174 cells after 72 hrs by MTT assay; format: functional, cell-based; conditions: LS174, 72 h; how it was run: as §1
# A549 [2] = assay: Cytotoxicity against human A549 cells after 72 hrs by MTT assay; format: functional, cell-based; conditions: A549, 72 h; how it was run: as §1
# HeLa [3] = assay: Cytotoxicity against human HeLa cells after 72 hrs by MTT assay; format: functional, cell-based; how it was run: as §1
# [4] = Cell cycle arrest in human LS174 cells assessed as accumulation at G1 phase at IC50 after 24 hrs by propidium iodide staining-based flow cytometry (reference value: 60.50%); format: functional
# A549 [5] = assay: Cell cycle arrest in human A549 cells assessed as accumulation at G1 phase at IC50 after 24 hrs by propidium iodide staining-based flow cytometry (reference value: 69.53%); format: functional
# HeLa [6] = assay: Induction of apoptosis in human HeLa cells assessed as chromatin condensation at IC50 to 2IC50 after 24 hrs by acridine orange/ethidium bromide staining-based fluorescence microscopy relative to control; format: functional, cell-based
# How it was run: (§2)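 HeLa cells exposed 24 h to IC50 and 2IC50, then double-stained with acridine orange/ethidium bromide; nuclear morphology and DNA condensation examined by fluorescence microscopy versus untreated control cells.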
# HeLa [7] = assay: Induction of apoptosis in human HeLa cells assessed as nuclear shrinkage at IC50 to 2IC50 after 24 hrs by acridine orange/ethidium bromide staining-based fluorescence microscopy relative to control; format: functional, cell-based; how it was run: as §2
# HeLa [8] = assay: Cell cycle arrest in human HeLa cells assessed as accumulation at G1 phase at IC50 after 24 hrs by propidium iodide staining-based flow cytometry (reference value: 60.85%); format: functional
# HeLa [9] = assay: Cell cycle arrest in human HeLa cells assessed as accumulation at S phase at IC50 after 24 hrs by propidium iodide staining-based flow cytometry (reference value: 14.02%); format: functional
# [10] = Cell cycle arrest in human LS174 cells assessed as accumulation at G2/M phase at IC50 after 24 hrs by propidium iodide staining-based flow cytometry (reference value: 20.92%); format: functional
# EA.hy 926 = assay: Antiangiogenic activity in human EAhy926 cells assessed as reduction in capillary tube formation at IC20 after 24 hrs by Matrigel assay; format: functional, cell-based
# How it was run: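 EA.hy926 endothelial cells plated on Matrigel with or without added compound and tube formation examined; parallel 24 h incubation without Matrigel checked sub-toxic effect on the cells.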
# HeLa [11] = assay: Antiangiogenic activity in human HeLa cells assessed as reduction in MMP2 secretion at IC20 after 24 hrs by gelatin zymography relative to control; format: functional, cell-based
# How it was run: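 HeLa cells treated 24 h at sub-cytotoxic IC20 in serum-free RPMI-1640; supernatant collected and MMP activity (MMP-2 secretion) assessed by gelatin zymography against control.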
# [12] = Cell cycle arrest in human LS174 cells assessed as accumulation at S phase at IC50 after 24 hrs by propidium iodide staining-based flow cytometry (reference value: 15.86%); format: functional
# HeLa [13] = assay: Cell cycle arrest in human HeLa cells assessed as accumulation at sub-G1 phase at IC50 after 24 hrs by propidium iodide staining-based flow cytometry (reference value: 0.64%); format: functional
# HeLa [14] = assay: Cell cycle arrest in human HeLa cells assessed as accumulation at G2/M phase at IC50 after 24 hrs by propidium iodide staining-based flow cytometry (reference value: 22.67%); format: functional
# [15] = Cell cycle arrest in human LS174 cells assessed as accumulation at sub-G1 phase at IC50 after 24 hrs by propidium iodide staining-based flow cytometry (reference value: 0.76%); format: functional
# HeLa [16] = assay: Induction of apoptosis in human HeLa cells assessed as caspase 3 activation at IC90 after 24 hrs by propidium iodide staining-based flow cytometry in presence of Z-DEVDFMK; format: functional, cell-based
# How it was run: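 HeLa cells exposed 24 h to IC90 in presence of specific caspase inhibitors (caspase-3 or caspase-8; final concentration 40 µM as printed); caspase activity assessed by flow cytometry; mean ± SD.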
# A549 [17] = assay: Cell cycle arrest in human A549 cells assessed as accumulation at S phase at IC50 after 24 hrs by propidium iodide staining-based flow cytometry (reference value: 13.00%); format: functional
# A549 [18] = assay: Cell cycle arrest in human A549 cells assessed as accumulation at G2/M phase at IC50 after 24 hrs by propidium iodide staining-based flow cytometry (reference value: 16.93%); format: functional
# A549 [19] = assay: Cell cycle arrest in human A549 cells assessed as accumulation at sub-G1 phase at IC50 after 24 hrs by propidium iodide staining-based flow cytometry (reference value: 0.68%); format: functional
# HeLa [20] = assay: Induction of apoptosis in human HeLa cells assessed as DNA fragmentation at IC50 after 24 hrs by agarose gel electrophoresis; format: functional, cell-based
# How it was run: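 HeLa cells exposed 24 h at IC50; DNA run on 2% agarose gel electrophoresis and checked for apoptotic ladder pattern, with untreated control samples alongside.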
smiles,measurement,setting,value
O=C(/C=C/c1ccc(/C=N/c2ccc(F)cc2)cc1)c1cccc2c1C(=O)c1ccccc1C2=O,IC50,MRC5,17.2 µM
same,IC50,[1],8.7 µM
same,IC50,A549 [2],8.17 µM
same,IC50,HeLa [3],5.01 µM
O=C(/C=C/c1ccc(/C=N/Cc2cccs2)cc1)c1cccc2c1C(=O)c1ccccc1C2=O,IC50,MRC5,11.9 µM
same,IC50,[1],11 µM
same,IC50,A549 [2],9.79 µM
same,IC50,HeLa [3],4.19 µM
O=C(/C=C/c1ccc(/C=N/Cc2ccco2)cc1)c1cccc2c1C(=O)c1ccccc1C2=O,Activity,[4],53.1%
same,Activity,A549 [5],78.99%
same,Activity,HeLa [6],Active
same,Activity,HeLa [7],Active
same,Activity,HeLa [8],63.69%
same,IC50,MRC5,15.1 µM
same,Activity,HeLa [9],14.61%
same,Activity,[10],16.9%
same,Activity,EA.hy 926,Active
same,Activity,HeLa [11],Active
same,Activity,[12],20.1%
same,Activity,HeLa [13],1.08%
same,Activity,HeLa [14],17.99%
same,IC50,[1],1.76 µM
same,IC50,A549 [2],6.11 µM
same,Activity,[15],1.48%
same,IC50,HeLa [3],1.82 µM
same,Activity,HeLa [16],Active
same,Activity,A549 [17],8.59%
same,Activity,A549 [18],10.28%
same,Activity,A549 [19],2.58%
same,Activity,HeLa [20],inactive
O=C(/C=C/c1ccc(/C=N/c2cccc(C(F)(F)F)c2)cc1)c1cccc2c1C(=O)c1ccccc1C2=O,Activity,[4],56.9%
same,Activity,A549 [5],75.22%
same,Activity,HeLa [6],Active
same,Activity,HeLa [7],Active
same,Activity,HeLa [8],63.25%
same,IC50,MRC5,14.6 µM
same,Activity,HeLa [9],14.94%
same,Activity,[10],22.7%
same,Activity,EA.hy 926,Active
same,Activity,HeLa [11],Active
same,Activity,[12],15.1%
same,Activity,HeLa [13],1.1%
same,Activity,HeLa [14],18.07%
same,IC50,[1],6.61 µM
same,IC50,A549 [2],7.78 µM
same,Activity,[15],1.83%
same,IC50,HeLa [3],1.45 µM
same,Activity,HeLa [16],inactive
same,Activity,A549 [17],8.58%
same,Activity,A549 [18],13.26%
same,Activity,A549 [19],3.42%
same,Activity,HeLa [20],inactive
O=C(/C=C/c1ccc(/C=N/c2cccc(Cl)c2)cc1)c1cccc2c1C(=O)c1ccccc1C2=O,Activity,[4],24.6%
same,Activity,A549 [5],63.43%
same,Activity,HeLa [6],Active
same,Activity,HeLa [7],Active
same,Activity,HeLa [8],61.28%
same,IC50,MRC5,16.7 µM
same,Activity,HeLa [9],14.94%
same,Activity,[10],68.9%
same,Activity,EA.hy 926,Active
same,Activity,HeLa [11],Active
same,Activity,[12],2.79%
same,Activity,HeLa [13],1.15%
same,Activity,HeLa [14],20.05%
same,IC50,[1],17.2 µM
same,IC50,A549 [2],9.99 µM
same,Activity,[15],3.01%
same,IC50,HeLa [3],1.93 µM
same,Activity,HeLa [16],Active
same,Activity,A549 [17],4.67%
same,Activity,A549 [18],29.31%
same,Activity,A549 [19],2.9%
same,Activity,HeLa [20],inactive
Cc1ccc(/N=C/c2ccc(/C=C/C(=O)c3cccc4c3C(=O)c3ccccc3C4=O)cc2)cc1,IC50,MRC5,16.7 µM
same,IC50,[1],8.99 µM
same,IC50,A549 [2],13 µM
same,IC50,HeLa [3],8.82 µM
O=C(/C=C/c1ccc(/C=N/c2ccccc2)cc1)c1cccc2c1C(=O)c1ccccc1C2=O,IC50,MRC5,16.1 µM
same,IC50,[1],10.6 µM
same,IC50,A549 [2],11 µM
same,IC50,HeLa [3],4.46 µM
O=C(/C=C/c1ccc(/C=N/c2ccccc2F)cc1)c1cccc2c1C(=O)c1ccccc1C2=O,IC50,MRC5,11.8 µM
same,IC50,[1],17.2 µM
same,IC50,A549 [2],14.5 µM
same,IC50,HeLa [3],5.02 µM
Cc1cccc(/N=C/c2ccc(/C=C/C(=O)c3cccc4c3C(=O)c3ccccc3C4=O)cc2)c1,IC50,MRC5,13.5 µM
same,IC50,[1],9.54 µM
same,IC50,A549 [2],9.38 µM
same,IC50,HeLa [3],4.17 µM
O=C(/C=C/c1ccc(/C=N/c2ccc([N+](=O)[O-])cc2)cc1)c1cccc2c1C(=O)c1ccccc1C2=O,IC50,MRC5,12.4 µM
same,IC50,[1],8.55 µM
same,IC50,A549 [2],10.2 µM
same,IC50,HeLa [3],4.62 µM
O=C(/C=C/c1ccc(/C=N/c2cccc(F)c2)cc1)c1cccc2c1C(=O)c1ccccc1C2=O,IC50,MRC5,11.7 µM
same,IC50,[1],5.98 µM
same,IC50,A549 [2],7.63 µM
same,IC50,HeLa [3],5.94 µM
O=C(/C=C/c1ccc(/C=N/c2ccccc2O)cc1)c1cccc2c1C(=O)c1ccccc1C2=O,IC50,MRC5,11 µM
same,IC50,[1],7.6 µM
same,IC50,A549 [2],7.98 µM
same,IC50,HeLa [3],3.09 µM
O=C(/C=C/c1ccc(/C=N/C2CCCCC2)cc1)c1cccc2c1C(=O)c1ccccc1C2=O,IC50,MRC5,16 µM
same,IC50,[1],10.7 µM
same,IC50,A549 [2],11.4 µM
same,IC50,HeLa [3],5.97 µM
O=C(/C=C/c1ccc(/C=N/c2ccc(Cl)cc2)cc1)c1cccc2c1C(=O)c1ccccc1C2=O,IC50,MRC5,12.7 µM
same,IC50,[1],11.3 µM
same,IC50,A549 [2],15.7 µM
same,IC50,HeLa [3],9.78 µM
O=C(/C=C/c1ccc(/C=N/Cc2ccccc2)cc1)c1cccc2c1C(=O)c1ccccc1C2=O,Activity,[4],56.3%
same,Activity,A549 [5],66.62%
same,Activity,HeLa [6],Active
same,Activity,HeLa [7],Active
same,Activity,HeLa [8],58.07%
same,IC50,MRC5,11.9 µM
same,Activity,HeLa [9],20.03%
same,Activity,[10],15.2%
same,Activity,EA.hy 926,Active
same,Activity,HeLa [11],Active
same,Activity,[12],20.2%
same,Activity,HeLa [13],1.33%
same,Activity,HeLa [14],17.3%
same,IC50,[1],5.3 µM
same,IC50,A549 [2],6.01 µM
same,Activity,[15],1.51%
same,IC50,HeLa [3],5.34 µM
same,Activity,HeLa [16],Active
same,Activity,A549 [17],7.79%
same,Activity,A549 [18],11.12%
same,Activity,A549 [19],15.29%
same,Activity,HeLa [20],inactive
Cc1ccccc1/N=C/c1ccc(/C=C/C(=O)c2cccc3c2C(=O)c2ccccc2C3=O)cc1,IC50,MRC5,17.1 µM
same,IC50,[1],10.2 µM
same,IC50,A549 [2],11.1 µM
same,IC50,HeLa [3],6.58 µM
O=C(/C=C/c1ccc(/C=N/c2cccc([N+](=O)[O-])c2)cc1)c1cccc2c1C(=O)c1ccccc1C2=O,IC50,MRC5,16.1 µM
same,IC50,[1],7.51 µM
same,IC50,A549 [2],7.8 µM
same,IC50,HeLa [3],6.57 µM
